Paper PMC4353699 (Journal of medicinal chemistry, 2014)

Columns and labels:
[1] = Metabolic stability in human liver microsomes; format: in vitro ADME; details: without NADPH
Caco-2 cells = assay: Caco-2 permeability assay; details: Caco-2, apical to basolateral, 10 μM
[2] = test system: 18 different strains of MRSA and VRSA; assay: MIC, summary over the strain panel; format: cell-based, Staphylococcus aureus
How it was run: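 Panel of 18 clinical isolates of MRSA and VRSA, with MRSA strains supplied by the NARSA repository. It includes linezolid-resistant MRSA NRS119 and multidrug-resistant VRSA, USA100, USA200 and USA500. MIC is the minimum concentration of test compound that inhibits bacterial growth.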

MRSA (USA300) = assay: Time-kill assay; format: cell-based, Staphylococcus aureus; details: for bactericidal effect in time-kill assay / time to eliminate MRSA (CFU to zero): 3.0 × MIC
in vitro = details: human, Caco-2

CCCCc1ccc(-c2nc(C)c(/C(C)=N/NC(=N)N)s2)cc1 [1a]
metabolism on removing the cofactor NADPH [1]: significantly reduced | Papp, A to B direction (Caco-2 cells): very limited permeability | concentration inhibiting growth (MIC), range over MRSA strains [2]: 1.4 to 5.5 µg/mL | bactericidal effect in time-kill assay (MRSA (USA300)): bactericidal | time to eliminate MRSA (CFU to zero) (MRSA (USA300)): within two hours

CCCCCc1ccc(-c2nc(C)c(/C(C)=N/NC(=N)N)s2)cc1 [1d]
bactericidal effect in time-kill assay (MRSA (USA300)): bactericidal | time to eliminate MRSA (CFU to zero) (MRSA (USA300)): within two hours

CN[C@H](CC(C)C)C(=O)N[C@H]1C(=O)N[C@@H](CC(N)=O)C(=O)N[C@H]2C(=O)N[C@H]3C(=O)N[C@H](C(=O)N[C@H](C(=O)O)c4cc(O)cc(O)c4-c4cc3ccc4O)[C@H](O)c3ccc(c(Cl)c3)Oc3cc2cc(c3O[C@@H]2O[C@H](CO)[C@@H](O)[C@H](O)[C@H]2O[C@H]2C[C@](C)(N)[C@H](O)[C@H](C)O2)Oc2ccc(cc2Cl)[C@H]1O [VAN, vancomycin, reference compound]
reduction of CFU by 3-log10 (MRSA (USA300); within a 12-hour window): not able to reduce the number of CFU by 3-log10

C/C(=N\NC(=N)N)c1sc(-c2ccc(C3CCCCC3)cc2)nc1C [compound 8, 2-{1-[2-(4-Cyclohexylphenyl)-4-methylthiazol-5-yl]ethylidene}hydrazinecarboximidamide]
bactericidal effect in time-kill assay (MRSA (USA300)): bactericidal | time to eliminate MRSA (CFU to zero) (MRSA (USA300)): six hours

CNC(=C[N+](=O)[O-])NCCSCc1ccc(CN(C)C)o1 [ranitidine]
Papp A→B at 2 h, 10 µM (in vitro): 0.2 ×10⁻⁶ cm/s
